From BindingDB's records for doi:10.1021/acs.jmedchem.7b00924 (University of Copenhagen, 2017)
pIC50: −log10 of the molar value.

Target: T1, Sodium- and chloride-dependent betaine transporter (Mus musculus, UniProt P31651)
T1 sequence (P31651 whole entry): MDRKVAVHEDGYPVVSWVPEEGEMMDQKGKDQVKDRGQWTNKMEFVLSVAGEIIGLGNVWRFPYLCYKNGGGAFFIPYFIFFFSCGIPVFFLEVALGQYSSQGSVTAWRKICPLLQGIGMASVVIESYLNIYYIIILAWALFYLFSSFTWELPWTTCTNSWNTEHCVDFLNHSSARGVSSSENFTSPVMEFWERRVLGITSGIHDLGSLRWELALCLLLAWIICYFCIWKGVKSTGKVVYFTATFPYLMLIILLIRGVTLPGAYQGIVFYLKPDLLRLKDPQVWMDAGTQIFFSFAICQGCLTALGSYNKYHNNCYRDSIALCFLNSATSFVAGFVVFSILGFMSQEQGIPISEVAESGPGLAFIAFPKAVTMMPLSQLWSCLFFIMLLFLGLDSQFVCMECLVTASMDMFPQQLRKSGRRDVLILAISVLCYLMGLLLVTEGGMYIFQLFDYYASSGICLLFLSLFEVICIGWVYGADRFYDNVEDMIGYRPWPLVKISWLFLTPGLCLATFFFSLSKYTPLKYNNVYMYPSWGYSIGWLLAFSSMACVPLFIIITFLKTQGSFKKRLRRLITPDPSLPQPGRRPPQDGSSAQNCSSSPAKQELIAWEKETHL
Assay: Inhibition of mouse BGT1 expressed in HEK293 cells assessed as reduction in [3H]GABA uptake after 3 mins by scintillation counting method
In short: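 HEK293 lines stably expressing a single mouse GAT subtype, kept under blasticidin-S (5 µg/mL) selection. Cells were assayed about 24 h after plating with 30 nM [3H]GABA plus varying compound concentrations for 3 min at 37 °C in HBSS buffered with 20 mM HEPES (1 mM CaCl2, 1 mM MgCl2, pH 7.4). Cells were washed ice-cold and radioactivity counted. IC50 came from sigmoidal variable-slope fits.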

pIC50: 3.90
Structure (SMILES): O=C(NC1CCN(Cc2cccc(OC(F)(F)F)c2)CC1)c1ccc(Cl)cc1Cl
